From ChEMBL document CHEMBL4257556, “Novel 1,3,4-thiadiazole-chalcone hybrids containing catechol moiety: synthesis, antioxidant activity, cytotoxicity and DNA interaction studies” (Medchemcomm, 2018)
Activity calls are given as the source filed them. The rule behind the calls is not given here.

How the values were obtained:
[1] = Antioxidant activity assessed as DPPH free radical scavenging activity after 30 mins; type: functional
Method in brief: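 DPPH (0.05 mM in methanol) mixed with equal volume of compound (DMSO solution diluted in methanol), kept in dark at room temperature 30 min; absorbance at 517 nm, methanol control, ascorbic acid positive control. IC50 = concentration giving 50% of maximum scavenging; mean ± SD of independent triplicate experiments.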

HeLa [2] = experiment: Prooxidant activity in human HeLa cells assessed as increase in H2O2-induced reactive oxygen species at 10 uM preincubated for 24 hrs followed by H2O2 addition and measured after 30 mins by dichlorofluorescein dye-based flow cytometric method; type: functional, cell-based
Method in brief: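 HeLa cells pretreated 24 h with 10 μM compound, washed, loaded with 30 μM DCFH-DA in PBS 45 min at 37 °C. One portion read directly (endogenous ROS); other portion exposed to 10 mM H2O2 30 min at 37 °C. DCF green fluorescence by flow cytometry, 20 000 events per sample; mean ± SD of two independent experiments.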

HeLa [3] = experiment: Cytotoxicity against human HeLa cells assessed as decrease in cell survival after 72 hrs by MTT assay; type: functional, cell-based
Method in brief: (§1)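 HeLa (2000/well), A549 and MRC-5 (5000/well) seeded 20 h before treatment; HL-60 (7000/well) 2 h before. Five concentrations (6.25–100 μM or 3.125–50 μM) from 5 mM DMSO stocks, final DMSO ≤1%, 72 h; survival by MTT. Cisplatin positive control; three independent experiments in triplicate.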

HL-60 = experiment: Cytotoxicity against human HL60 cells assessed as decrease in cell survival after 72 hrs by MTT assay; type: functional, cell-based; details: HL-60, 72 h; method in brief: as §1
A549 = experiment: Cytotoxicity against human A549 cells assessed as decrease in cell survival after 72 hrs by MTT assay; type: functional, cell-based; details: A549, 72 h; method in brief: as §1
MRC5 [4] = experiment: Cytotoxicity against human MRC5 cells assessed as decrease in cell survival after 72 hrs by MTT assay; type: cell-based; details: MRC5, 72 h; method in brief: as §1
HeLa [5] = experiment: Cell cycle arrest in human HeLa cells assessed as accumulation at sub-G1 phase at IC50 and 2 times IC50 after 24 hrs by propidium iodide staining-based flow cytometric method; type: functional
Method in brief: (§2)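 HeLa cells treated 24 h at IC50 or 2×IC50 (from 72 h assay), fixed in 70% ethanol, stored at –20 °C ≥1 week, RNase A 30 min 37 °C, propidium iodide stained; flow cytometry, 10 000 gated events. Mean ± SD of three independent experiments; one-way ANOVA with Dunnett's post-test, p < 0.05.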

HeLa [6] = experiment: Cell cycle arrest in human HeLa cells assessed as accumulation at G2/M phase at 2 times IC50 after 24 hrs by propidium iodide staining-based flow cytometric method; type: functional; method in brief: as §2
HeLa [7] = experiment: Cell cycle arrest in human HeLa cells assessed as decrease in cell levels at G1 phase at 2 times IC50 after 24 hrs by propidium iodide staining-based flow cytometric method; type: functional; method in brief: as §2
HeLa [8] = experiment: Cell cycle arrest in human HeLa cells assessed as accumulation at sub-G1 phase at 2 times IC50 after 24 hrs in presence of caspase-3 inhibitor Z-DEVD-FMK by propidium iodide-staining based flow cytometric method; type: functional
Method in brief: (§3)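 HeLa cells pretreated 2 h with 40 μM peptide caspase inhibitor (Z-DEVD-FMK caspase-3, Z-IETD-FMK caspase-8 or Z-LEHD-FMK caspase-9), then exposed to 2×IC50 compound; subG1 fraction by propidium iodide flow cytometry, compared with samples lacking inhibitor.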

HeLa [9] = experiment: Cell cycle arrest in human HeLa cells assessed as accumulation at sub-G1 phase at 2 times IC50 after 24 hrs in presence of caspase-9 inhibitor Z-LEHD-FMK by propidium iodide-staining based flow cytometric method; type: functional; method in brief: as §3
HeLa [10] = experiment: Cell cycle arrest in human HeLa cells assessed as accumulation at sub-G1 phase at 2 times IC50 after 24 hrs in presence of caspase-8 inhibitor Z-IETD-FMK by propidium iodide-staining based flow cytometric method; type: functional; method in brief: as §3
HeLa [11] = experiment: Downregulation of MMP2 gene expression in human HeLa cells at 10 uM after 24 hrs by RT-qPCR method; type: functional, cell-based
HeLa [12] = experiment: Downregulation of TIMP3 gene expression in human HeLa cells at 10 uM after 24 hrs by RT-qPCR method; type: functional, cell-based
HeLa [13] = experiment: Upregulation of MMP9 gene expression in human HeLa cells at 10 uM after 24 hrs by RT-qPCR method; type: functional, cell-based
HeLa [14] = experiment: Downregulation of VEGFA gene expression in human HeLa cells at 10 uM after 24 hrs by RT-qPCR method; type: functional, cell-based
HeLa [15] = experiment: Downregulation of miR-21 expression in human HeLa cells at 10 uM after 24 hrs by RT-qPCR method; type: functional, cell-based
HeLa [16] = experiment: Downregulation of miR-155 expression in human HeLa cells at 10 uM after 24 hrs by RT-qPCR method; type: functional, cell-based
HeLa [17] = experiment: Downregulation of miR-133b expression in human HeLa cells at 10 uM after 24 hrs by RT-qPCR method; type: functional, cell-based
HeLa [18] = experiment: Upregulation of miR-206 expression in human HeLa cells at 10 uM after 24 hrs by RT-qPCR method; type: functional, cell-based
Calf thymus DNA [19] = experiment: Binding affinity to calf thymus DNA at 10 to 40 uM after 90 mins by UV/visible spectrophotometric analysis; type: nucleic-acid assay; details: Bos taurus
Method in brief: (§4)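 CT-DNA stock in 10 mM Tris-HCl pH 7.9 (A260/A280 1.89–2.01; concentration from ε260 6600 M–1 cm–1). Compound (10, 20 or 40 μM) plus CT-DNA (95 μM) in 40 mM bicarbonate pH 8.4, 37 °C 90 min; spectra 200–800 nm. Hyper/hypochromism at 259 nm from bound versus summed free compound and DNA extinction; triplicate.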

Calf thymus DNA [20] = experiment: Binding affinity to calf thymus DNA assessed as hypochromism at 10 to 20 uM after 90 mins by UV/visible spectrophotometric analysis; type: nucleic-acid assay; details: Bos taurus; method in brief: as §4
Calf thymus DNA [21] = experiment: Binding affinity to calf thymus DNA assessed as hypochromism at 40 uM after 90 mins by UV/visible spectrophotometric analysis; type: nucleic-acid assay; details: Bos taurus; method in brief: as §4
Calf thymus DNA [22] = experiment: Binding affinity to calf thymus DNA after 90 mins by spectroscopic titration method; type: nucleic-acid assay; details: Bos taurus
Method in brief: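 Compound fixed at 40 μM titrated with CT-DNA (2.2–13 × 10–5 M) in 40 mM bicarbonate pH 8.4 after 90 min at 37 °C; absorbance at 259 nm per DNA level. Kb from slope/intercept ratio of [DNA]/(εa–εf) versus [DNA] plot; triplicate assays.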

Calf thymus DNA [23] = experiment: Displacement of Hoechst 33258 from calf thymus DNA assessed as fluorescence intensity of compound-DNA complex at 22 uM by fluorescence spectrophotometric analysis relative to control; type: nucleic-acid assay; details: Bos taurus
Method in brief: (§5)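 CT-DNA 100 μM (per phosphate) in 40 mM bicarbonate pH 8.4 pretreated 20 min with Hoechst 33258 (28 μM final), then compound added stepwise. Excitation 350 nm, emission 390–550 nm, read at 444 nm, 10 nm slits; H–DNA as control. Quenching constant K by Stern–Volmer, I0/I versus r = [compound]/[DNA]; triplicate.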

Calf thymus DNA [24] = experiment: Displacement of Hoechst 33258 from calf thymus DNA assessed as quenching constant by fluorescence spectrophotometric analysis; type: nucleic-acid assay; details: Bos taurus; method in brief: as §5
MRC5 [25] = experiment: Induction of DNA damage in human MRC5 cells assessed as formation of DNA breaks at 25 uM after 24 hrs by comet assay relative to control; type: functional
Method in brief: (§6)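 MRC-5 cells exposed 24 h to 3.125–25 μM compound; DNA damage scored as % tail DNA (tail intensity) by comet assay. PBS negative control; H2O2 50 μM 5 min in-gel positive control. Triplicate, repeated twice; mean ± SD.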

MRC5 [26] = experiment: Induction of DNA damage in human MRC5 cells assessed as formation of DNA breaks after 24 hrs by comet assay; type: functional, cell-based; method in brief: as §6
DNA [27] = experiment: Induction of Escherichia coli pUC19 DNA cleavage at 0.05 to 0.4 mM after 90 mins by agarose gel electrophoresis method; type: nucleic-acid assay
Method in brief: (§7)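 Plasmid pUC19 (from E. coli XL1 blue; 460 ng, 12 nM) incubated with compound (0.05–0.4 mM; from 2 mM DMSO stock) in 20 μL 40 mM bicarbonate pH 8.4 at 37 °C for 90 min; 1% agarose gel in TAE at 80 V, ethidium bromide staining, UV at 312 nm; supercoiled/nicked/linear forms scored.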

DNA [28] = experiment: Reversal of Fe2+-induced Escherichia coli pUC19 DNA cleavage at 1:1 compound to Fe2+ mole ratio after 90 mins by agarose gel electrophoresis method; type: functional
Method in brief: (§8)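 Compound (4 μL of 2 mM) preincubated with FeSO4 (1 or 2 μL of 8 mM; compound:Fe 1:1 or 1:2) in bicarbonate buffer 60 min at 37 °C, then pUC19 added for another 90 min; products resolved on 1% agarose gel, ethidium bromide stained.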

DNA [29] = experiment: Reversal of Fe2+-induced Escherichia coli pUC19 DNA cleavage at 1:2 compound to Fe2+ mole ratio after 90 mins by agarose gel electrophoresis method; type: functional; method in brief: as §8
EA.hy 926 = experiment: Antiangiogenic activity in human EAhy926 cells assessed as inhibition of tubular structures formation at IC20 after 20 hrs by inverted phase-contrast microscopic method; type: functional, cell-based
Calf thymus DNA [30] = experiment: Binding affinity to calf thymus DNA assessed as hyperchromism at 10 to 20 uM after 90 mins by UV/visible spectrophotometric analysis; type: nucleic-acid assay; details: Bos taurus; method in brief: as §4
DNA [31] = experiment: Induction of Escherichia coli pUC19 DNA cleavage after 90 mins by agarose gel electrophoresis method; type: nucleic-acid assay; method in brief: as §7

O=C(/C=C/c1ccc(C(=O)Nc2nnc(-c3ccc(O)c(O)c3)s2)cc1)c1ccccc1
IC50 [1]: 12 µM | Activity (HeLa [2]): Active | IC50 (HeLa [3]): 9.37 µM | IC50 (HL-60): 8.4 µM | IC50 (A549): 42.8 µM | IC50 (MRC5 [4]): 36 µM | Activity (HeLa [5]): Active | Activity (HeLa [6]): Active | Activity (HeLa [7]): Active | Activity (HeLa [8]): inactive | Activity (HeLa [9]): inactive | Activity (HeLa [10]): inactive | Activity (HeLa [11]): Active | Activity (HeLa [12]): Active | Activity (HeLa [13]): Active | Activity (HeLa [14]): inactive | Activity (HeLa [15]): Active | Activity (HeLa [16]): Active | Activity (HeLa [17]): Active | Activity (HeLa [18]): Active | Activity (Calf thymus DNA [19]): Active | Activity (Calf thymus DNA [20]): 13% | Activity (Calf thymus DNA [21]): inactive | Kb (Calf thymus DNA [22]): 1.09 ×10³ /M | Activity (Calf thymus DNA [23]): 58% | K (Calf thymus DNA [24]): 3.3 | Activity (MRC5 [25]): 45% | Activity (MRC5 [26]): Dose-dependent effect | Activity (DNA [27]): inactive | Activity (DNA [28]): Active | Activity (DNA [29]): Active

O=C(Nc1nnc(-c2ccc(O)c(O)c2)s1)c1ccc(/C=C/C(=O)c2cccs2)cc1
IC50 [1]: 11.1 µM | Activity (HeLa [2]): inactive | IC50 (HeLa [3]): 12.7 µM | IC50 (HL-60): 15.7 µM | IC50 (A549): 47.9 µM | IC50 (MRC5 [4]): 68.5 µM | Activity (HeLa [5]): Active | Activity (HeLa [6]): Active | Activity (HeLa [7]): Active | Activity (HeLa [8]): inactive | Activity (HeLa [9]): inactive | Activity (HeLa [10]): inactive | Activity (HeLa [11]): Active | Activity (HeLa [12]): Active | Activity (HeLa [13]): Active | Activity (HeLa [14]): Active | inhibition (EA.hy 926): Active | Activity (HeLa [15]): Active | Activity (HeLa [16]): Active | Activity (HeLa [17]): Active | Activity (HeLa [18]): inactive | Activity (Calf thymus DNA [19]): Active | Activity (Calf thymus DNA [30]): Active | Kb (Calf thymus DNA [22]): 1.01 ×10³ /M | Activity (Calf thymus DNA [23]): 51% | K (Calf thymus DNA [24]): 4.66 | Activity (MRC5 [25]): 25% | Activity (MRC5 [26]): Dose-dependent effect | Activity (DNA [31]): inactive | Activity (DNA [28]): Active | Activity (DNA [29]): Active
